Active and inactive are the calls of the source. The rule behind the calls is not given here.
How the values were obtained:
[1] = Cytotoxicity against human HMEC1 cells at 100 uM after 3 days by coulter counter method; type: cell-based; details: hmec-1, 72 h
How it was run: (§1)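 Cells seeded at 10,000 cells per cm2; after 16 h, fresh medium with test compound added. Cells trypsinized and counted with a Coulter counter on day 4 (BAEC, HeLa, MCF-7) or day 7 (HMEC-1). Cytotoxicity (cell death) was judged after 3 days in culture. HMEC-1 grown in EGM-2 with supplements and growth factors.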

[2] = Cytotoxicity against bovine BAEC cells at 100 uM after 3 days by coulter counter method; type: cell-based, Bos taurus; details: cattle, 72 h; how it was run: as §1
HeLa [3] = test: Cytotoxicity against human HeLa cells at 100 uM after 3 days by coulter counter method; type: cell-based; details: 72 h; how it was run: as §1
MCF7 [4] = test: Cytotoxicity against human MCF7 cells at 100 uM after 3 days by coulter counter method; type: cell-based; details: mcf7, 72 h; how it was run: as §1
MAEC [5] = test: Antimigratory activity against mouse MAEC cell migration after 5 hrs by wound closure assay; type: functional, cell-based
How it was run: (§2)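 Confluent MAEC monolayers wounded with a 1.0-mm wide micropipette tip, then incubated in fresh medium with test compound. Wounds photographed after 5 h and width calculated from digital images. Mean ± SD of 2–4 independent experiments; Student t test, p < 0.05 significant.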

[6] = (§3) Antimigratory activity against mouse MAEC cell migration at 30 uM after 5 hrs by wound closure assay; type: functional; how it was run: as §2
[7] = Antimigratory activity against mouse MAEC cell migration at 10 uM after 5 hrs by wound closure assay; type: functional; how it was run: as §2
HMEC-1 [8] = test: Antiangiogenic activity in human HMEC1 cells assessed as inhibition of tube formation at 10 uM after 4 to 6 hrs by matrigel assay; type: functional, cell-based
How it was run: (§4)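 HMEC-1 (60,000 cells) seeded on matrigel (10 mg/mL) after 30 min gelling at 37 °C, in DMEM containing test compound; after 4–6 h cells photographed and tubes scored 0 (none) to 3 (maximal, like untreated control). Mean ± SD of 2–4 independent experiments; Student t test, p < 0.05 significant.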

HMEC-1 [9] = test: Antiangiogenic activity in human HMEC1 cells assessed as inhibition of tube formation after 4 to 6 hrs by matrigel assay; type: functional, cell-based; how it was run: as §4
HMEC-1 [10] = test: Antiangiogenic activity in human HMEC1 cells assessed as inhibition of tube formation at 100 uM after 4 to 6 hrs by matrigel assay; type: functional, cell-based; how it was run: as §4
[11] = Antiproliferative activity against human HMEC1 cells after 7 days by coulter counter method; type: functional, cell-based; details: HMEC-1, 168 h
HeLa [12] = test: Antiproliferative activity against human HeLa cells after 4 days by coulter counter method; type: functional, cell-based; details: 96 h
[13] = Antiproliferative activity against bovine BAEC cells after 4 days by coulter counter method; type: functional, cell-based; details: Bos taurus, 96 h
HMEC-1 [14] = test: Antiangiogenic activity in human HMEC1 cells assessed as inhibition of tube formation at 30 uM after 4 to 6 hrs by matrigel assay; type: functional, cell-based; how it was run: as §4
MCF7 [15] = test: Antiproliferative activity against human MCF7 cells after 4 days by coulter counter method; type: functional, cell-based; details: MCF7, 96 h
Gallus gallus [16] = species on record: Gallus gallus; test: Antiangiogenic activity in chicken embryo chorioallantoic membrane model at 250 nmol/disc after 3 days; type: functional, tissue-based
Prothrombin = Prothrombin (Homo sapiens, UniProt P00734); test: Inhibition of thrombin
Gallus gallus [17] = species on record: Gallus gallus; test: Antiangiogenic activity in chicken embryo chorioallantoic membrane model assessed as inhibition of chorioallantoic membrane vascularization at 100 to 250 nmol/disc after 3 days; type: functional, tissue-based
Gallus gallus [18] = species on record: Gallus gallus; test: Antiangiogenic activity in chicken embryo chorioallantoic membrane model assessed as inhibition of pre-existing mature vessel at 100 to 250 nmol/disc after 3 days; type: functional, tissue-based
Gallus gallus [19] = species on record: Gallus gallus; test: Antiangiogenic activity in chicken embryo chorioallantoic membrane model assessed as degradation of immature existing blood vessels at 40 to 250 nmol/disc after 3 days; type: functional, tissue-based
[20] = Cytotoxicity against human HMEC1 cells at 30 uM after 3 days by coulter counter method; type: cell-based; details: hmec-1, 72 h; how it was run: as §1
[21] = Cytotoxicity against bovine BAEC cells at 30 uM after 3 days by coulter counter method; type: cell-based, Bos taurus; details: cattle, 72 h; how it was run: as §1
HeLa [22] = test: Cytotoxicity against human HeLa cells at 30 uM after 3 days by coulter counter method; type: cell-based; details: 72 h; how it was run: as §1
MCF7 [23] = test: Cytotoxicity against human MCF7 cells at 30 uM after 3 days by coulter counter method; type: cell-based; details: mcf7, 72 h; how it was run: as §1
MAEC [24] = test: as §3; type: functional; how it was run: as §2
[25] = Antimigratory activity against mouse MAEC cell migration at 3 uM after 5 hrs by wound closure assay; type: functional; how it was run: as §2
Gallus gallus [26] = species on record: Gallus gallus; test: Antiangiogenic activity in chicken embryo chorioallantoic membrane model assessed as destruction of vessels with bleeding at 20 nmol/disc after 3 days; type: functional, tissue-based

SMILES | Activity [1] | Activity [2] | Activity (HeLa [3]) | Activity (MCF7 [4]) | inhibition (MAEC [5]) | inhibition at 30 µM [6] [%] | inhibition at 10 µM [7] [%] | inhibition (HMEC-1 [8]) | inhibition (HMEC-1 [9]) | inhibition (HMEC-1 [10]) | IC50 [11] [µM] | IC50 (HeLa [12]) [µM] | IC50 [13] [µM] | inhibition (HMEC-1 [14]) | IC50 (MCF7 [15]) [µM] | inhibition (Gallus gallus [16]) | Ki (Prothrombin) [µM] | further results
CCOC(=O)C(=O)N(Cc1ccccc1)c1ccc2c(c1)OC(C)(CO)CN2C (configuration not stated) | Toxic | Toxic | Toxic | Toxic | Dose-dependent effect | > 80 | > 40 | inactive | Active | Active | > 100 | > 100 | > 100 | Active | > 100 | – | – | –
CCOC(=O)C(=O)N(Cc1cc(F)cc(F)c1)c1ccc2c(c1)OC(C)(CO)CN2C (configuration not stated) | Toxic | Toxic | Toxic | Toxic | Dose-dependent effect | > 80 | > 40 | inactive | Active | Active | 89 | 44 | 60 | Active | 45 | – | – | –
CCOC(=O)C(=O)N(Cc1ccccc1)c1ccc2c(c1)OC(COc1ccc(C(=N)N)cc1)CO2 (configuration not stated) | Non-toxic | Non-toxic | Non-toxic | Non-toxic | Dose-dependent effect | > 80 | > 40 | – | Dose-dependent effect | – | 22 | 8 | 8.5 | – | 8.7 | Active | 0.178 | inhibition (Gallus gallus [17]): Active; Activity (Gallus gallus [18]): inactive
CCOC(=O)CN(Cc1cc(F)cc(F)c1)c1ccc2c(c1)N(C)CC(C)(COc1ccc(C(=N)N)cc1)O2 (configuration not stated) | Toxic | Toxic | Toxic | Toxic | Dose-dependent effect | – | 50 | inactive | – | – | 6.7 | 4.5 | 4 | Active | 4.5 | Active | – | Activity (Gallus gallus [19]): Active; Activity [20]: Toxic; Activity [21]: Toxic; Activity (HeLa [22]): Toxic; Activity (MCF7 [23]): Toxic; inhibition (MAEC [24]): Active; inhibition at 3 µM [25]: > 40%; Activity (Gallus gallus [26]): Active
CCOC(=O)C(=O)N(Cc1ccccc1)c1ccc2c(c1)OC[C@H](COc1ccc(C(=N)N)cc1)O2 | Non-toxic | Non-toxic | Non-toxic | Non-toxic | – | – | – | – | – | – | 24 | 19 | 12 | – | 9.5 | Active | 0.018 | –
